From ChEMBL document CHEMBL1140049, “Bioisosteric replacement of the pyrazole 5-aryl moiety of N-(piperidin-1-yl)-5-(4-chlorophenyl)-1-(2,4-dichlorophenyl)-4-methyl-1H-pyrazole-3-carboxamide (SR141716A). A novel series of alkynylthiophenes as potent and selective cannabinoid-1 receptor antagonists” (J Med Chem, 2008)
Active and inactive are the calls of the source. The rule behind the calls is not given here.

What was measured:
Cannabinoid receptor 1 [1] = biological target: T1, Cannabinoid receptor 1 (Homo sapiens, UniProt P21554); test: Antagonist activity at human CB1 receptor expressed in HEK293 cells assessed as effect on [35S]gammaGTP binding relative to control; assay type: cell-based
T1 sequence (P21554 whole entry): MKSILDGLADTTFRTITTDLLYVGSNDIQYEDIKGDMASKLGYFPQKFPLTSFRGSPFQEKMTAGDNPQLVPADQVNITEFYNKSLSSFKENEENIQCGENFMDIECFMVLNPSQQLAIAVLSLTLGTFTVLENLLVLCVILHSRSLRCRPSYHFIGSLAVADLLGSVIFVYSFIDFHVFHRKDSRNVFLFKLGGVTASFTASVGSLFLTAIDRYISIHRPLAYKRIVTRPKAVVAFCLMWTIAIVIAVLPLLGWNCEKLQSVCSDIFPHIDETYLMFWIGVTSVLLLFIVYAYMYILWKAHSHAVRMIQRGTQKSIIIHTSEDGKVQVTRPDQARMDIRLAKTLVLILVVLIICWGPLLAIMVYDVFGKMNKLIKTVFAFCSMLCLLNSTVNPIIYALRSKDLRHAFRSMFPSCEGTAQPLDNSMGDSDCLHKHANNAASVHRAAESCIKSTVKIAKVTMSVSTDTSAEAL

Cannabinoid receptor 1 [2] = biological target: T1, Cannabinoid receptor 1; test: Antagonist activity at human CB1 receptor expressed in HEK293 cells assessed as inhibition of Eu-GTP binding; assay type: cell-based
HEK293 = test: Selectivity ratio of IC50 for human CB2 receptor to human CB1 receptor expressed in HEK293 cells; assay type: cell-based
Cannabinoid receptor 1 [3] = biological target: T1, Cannabinoid receptor 1; test: biochemical; assay type: cell-based, HEK293
Cannabinoid receptor 2 = Cannabinoid receptor 2 (Homo sapiens, UniProt P34972); test: Displacement of [3H]CP-55940 from human CB2 receptor expressed in HEK293 cells; assay type: cell-based
Sequence of Cannabinoid receptor 2 (P34972 whole entry): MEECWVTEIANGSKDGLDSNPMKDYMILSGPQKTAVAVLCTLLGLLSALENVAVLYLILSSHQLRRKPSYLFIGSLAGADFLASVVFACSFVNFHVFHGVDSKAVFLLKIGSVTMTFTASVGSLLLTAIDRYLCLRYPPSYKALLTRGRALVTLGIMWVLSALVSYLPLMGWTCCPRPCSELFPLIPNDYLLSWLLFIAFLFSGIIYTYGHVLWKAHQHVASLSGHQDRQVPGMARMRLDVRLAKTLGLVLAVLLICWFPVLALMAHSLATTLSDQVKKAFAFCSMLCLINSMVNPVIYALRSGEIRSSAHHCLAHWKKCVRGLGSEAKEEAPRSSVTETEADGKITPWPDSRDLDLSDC

Cannabinoid receptor 1 [4] = biological target: T1, Cannabinoid receptor 1; test: Agonist activity at human CB1 receptor expressed in HEK293 cells assessed as increase in [35S]gammaGTP binding relative to control; assay type: cell-based
Cannabinoid receptor 1 [5] = biological target: T1, Cannabinoid receptor 1; test: Displacement of [3H]SR141716A from human CB1 receptor expressed in HEK293 cells; assay type: cell-based
Mus musculus [6] = test: Decrease in body weight in DIO C57BL/6 mouse model at 10 mg/kg, po qd for 21 days
Rattus norvegicus = test: Suppression of appetite in orally dosed spontaneously feeding Wistar rat model; assay type: functional, organism-based
Method in brief: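 Male Wistar rats (210-270 g), singly housed on 12 h reversed light cycle over a week; single oral gavage of 3, 10 or 20 mg/kg or vehicle (20% DMSO/10% Tween-80/70% H2O) before lights off, chow supplied at 11 a.m.; food intake at 1, 2, 3, 6 h as cal per g body weight; n = 4-6.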

Mus musculus [7] = test: Suppression of appetite in orally dosed DIO C57BL/6 mouse model; assay type: functional, organism-based
Mus musculus [8] = test: Decrease in body weight in DIO C57BL/6 mouse model at 20 mg/kg, po qd for 21 days; assay type: functional, organism-based; design: dose 20 mg/kg

| Activity (Cannabinoid receptor 1 [1]) | EC50 (Cannabinoid receptor 1 [2]) [nM] | IC50 (Cannabinoid receptor 1 [3]) [nM] | IC50 (Cannabinoid receptor 2) [nM] | Activity (Cannabinoid receptor 1 [4]) | IC50 (Cannabinoid receptor 1 [5]) [nM] | SMILES | Ratio IC50 (HEK293) | Activity (Mus musculus [6]) | Activity (Rattus norvegicus) | Activity (Mus musculus [7]) | Activity (Mus musculus [8]) |
| --- | --- | --- | --- | --- | --- | --- | --- | --- | --- | --- | --- |
|  | 57.4 | 23.2 | 1760 | Active |  | Cc1c(C(=O)NN2CCCCC2)nn(-c2ccc(Cl)cc2Cl)c1-c1ccc(C#CCOC(C)C)s1 | 76 |  |  |  |  |
|  | 24.5 | 7.1 | 1810 | Active |  | Cc1c(C(=O)NN2CCCCC2)nn(-c2ccc(Cl)cc2Cl)c1-c1ccc(C#CC2CCCC2)s1 | 255 |  |  |  |  |
|  | 14.6 | 4.9 | 688 | Active | 1.2 | Cc1c(C(=O)NN2CCCCCC2)nn(-c2ccc(Cl)cc2Cl)c1-c1ccc(C#CCC(C)C)s1 | 139 |  |  |  |  |
| Active | 36.4 | 24.2 | 1060 |  |  | CCC#Cc1ccc(-c2c(C)c(C(=O)NN3CCCCCC3)nn2-c2ccc(Cl)cc2Cl)s1 | 44 |  |  |  |  |
|  | 12.1 | 2.3 | 386 | Active | 1.2 | Cc1c(C(=O)NN2CCCCC2)nn(-c2ccc(Cl)cc2Cl)c1-c1ccc(C#CCC(C)C)s1 | 168 |  |  |  |  |
|  | 143 | 65.3 | 2740 |  |  | COCC#Cc1ccc(-c2c(C)c(C(=O)NN3CCCCC3)nn2-c2ccc(Cl)cc2Cl)s1 | 42 |  |  |  |  |
|  |  |  |  |  |  | Cc1c(C(=O)NN2CCCCC2)nn(-c2ccc(Cl)cc2Cl)c1-c1ccc(Cl)cc1 |  | Active |  |  |  |
|  | 158 | 21.7 | 1160 | Active |  | Cc1c(C(=O)NN2CC3CCCC3C2)nn(-c2ccc(Cl)cc2Cl)c1-c1ccc(C#CC(C)(C)C)s1 (stereo not given) | 53 |  |  |  |  |
| Active | 28.7 | 13.9 | 2210 |  | 1.2 | CCCC#Cc1ccc(-c2c(C)c(C(=O)NN3CCCCC3)nn2-c2ccc(Cl)cc2Cl)s1 | 159 |  |  |  |  |
|  | 28.9 | 32.7 | 1900 | Active |  | Cc1c(C(=O)NN2CCCCC2)nn(-c2ccc(Cl)cc2Cl)c1-c1ccc(C#CC(C)(C)C)s1 | 59 |  |  |  |  |
|  | 75.9 | 57.9 | 6350 |  |  | CCCCCc1ccc(-c2c(C)c(C(=O)NN3CCCCC3)nn2-c2ccc(Cl)cc2Cl)s1 | 109 |  |  |  |  |
|  | 134 | 159 | 2160 |  |  | Cc1c(C(=O)NN2CCCCCC2)nn(-c2ccc(Cl)cc2Cl)c1-c1ccc(Cl)s1 | 14 |  |  |  |  |
| Active | 14.1 | 7 | 1500 |  | 1.2 | CCCC#Cc1ccc(-c2c(C)c(C(=O)NN3CCCCCC3)nn2-c2ccc(Cl)cc2Cl)s1 | 214 |  |  |  |  |
| Active | 19.2 | 7.9 | 785 |  |  | CCCC#Cc1ccc(-c2c(C)c(C(=O)NN3CC4CCCC4C3)nn2-c2ccc(Cl)cc2Cl)s1 (stereo not given) | 99 |  |  |  |  |
|  | 13.8 | 6.1 | 920 |  | 1.2 | CCCC#Cc1ccc(-c2c(CC)c(C(=O)NN3CCCCC3)nn2-c2ccc(Cl)cc2Cl)s1 | 151 |  | Dose-dependent effect | Dose-dependent effect | Active |
|  | 294 | 7.8 | 1730 | Active |  | Cc1c(C(=O)NN2CC3CCCC3C2)nn(-c2ccc(Cl)cc2Cl)c1-c1ccc(C#CC2CCCCC2)s1 (stereo not given) | 221 |  |  |  |  |
|  | 64.9 | 40.7 | 705 |  |  | Cc1c(C(=O)NN2CCCCCC2)nn(-c2ccc(Cl)cc2Cl)c1-c1ccc(Br)s1 | 17 |  |  |  |  |

| Activity (Cannabinoid receptor 1 [1]) | EC50 (Cannabinoid receptor 1 [2]) [nM] | IC50 (Cannabinoid receptor 1 [3]) [nM] | IC50 (Cannabinoid receptor 2) [nM] | Activity (Cannabinoid receptor 1 [4]) | IC50 (Cannabinoid receptor 1 [5]) [nM] | SMILES | Ratio IC50 (HEK293) | Activity (Mus musculus [6]) | Activity (Rattus norvegicus) | Activity (Mus musculus [7]) | Activity (Mus musculus [8]) |
| --- | --- | --- | --- | --- | --- | --- | --- | --- | --- | --- | --- |
|  | 68.2 | 35.8 | 895 |  |  | Cc1c(C(=O)NN2CCCCC2)nn(-c2ccc(Cl)cc2Cl)c1-c1ccc(Br)s1 | 25 |  |  |  |  |
|  | 390 | 82.4 | 7180 |  |  | Cc1c(C(=O)NN2CCCCC2)nn(-c2ccc(Cl)cc2Cl)c1-c1ccc(C#CCNC(C)C)s1 | 87 |  |  |  |  |
|  | 349 | 124 | 1270 |  |  | Cc1c(C(=O)NN2CCCCC2)nn(-c2ccc(Cl)cc2Cl)c1-c1ccc(C#CCN(C)C)s1 | 10 |  |  |  |  |
|  | 5.7 | 1.3 | 158 | Active |  | CCCCC#Cc1ccc(-c2c(C)c(C(=O)NN3CC4CCCC4C3)nn2-c2ccc(Cl)cc2Cl)s1 (stereo not given) | 122 |  |  |  |  |
|  | 48 | 20.6 | 3660 |  |  | CCCCCc1ccc(-c2c(C)c(C(=O)NN3CC4CCCC4C3)nn2-c2ccc(Cl)cc2Cl)s1 (stereo not given) | 178 |  |  |  |  |
|  | 442 | 7.3 | 1580 | Active |  | Cc1c(C(=O)NN2CCCCC2)nn(-c2ccc(Cl)cc2Cl)c1-c1ccc(C#CC2CCCCC2)s1 | 216 |  |  |  |  |
| Active | 72.9 | 60.4 | 4230 |  |  | Cc1c(C(=O)NN2CCCCC2)nn(-c2ccc(Cl)cc2Cl)c1-c1ccc(C#CC2CC2)s1 | 70 |  |  |  |  |
| Active | 51.4 | 65.4 | 4330 |  |  | CCC#Cc1ccc(-c2c(C)c(C(=O)NN3CCCCC3)nn2-c2ccc(Cl)cc2Cl)s1 | 66 |  |  |  |  |
| Active | 105 | 21 | 5720 |  |  | Cc1c(C(=O)NN2CC3CCCC3C2)nn(-c2ccc(Cl)cc2Cl)c1-c1ccc(C#CC2CC2)s1 (stereo not given) | 272 |  |  |  |  |
|  | 71.4 | 27.5 | 5410 |  |  | CCC/C=C/c1ccc(-c2c(C)c(C(=O)NN3CC4CCCC4C3)nn2-c2ccc(Cl)cc2Cl)s1 (stereo not given) | 197 |  |  |  |  |
|  | 20.4 | 6.1 | 1750 | Active |  | Cc1c(C(=O)NN2CCCCC2)nn(-c2ccc(Cl)cc2Cl)c1-c1ccc(C#CCCc2ccccc2)s1 | 285 |  |  |  |  |
|  | 23 | 5.1 | 1210 |  |  | CCc1c(C(=O)NN2CCCCC2)nn(-c2ccc(Cl)cc2Cl)c1-c1ccc(C#CCC(C)C)s1 | 236 |  |  |  |  |
|  | 4.8 | 1.7 | 564 | Active |  | CCCCC#Cc1ccc(-c2c(C)c(C(=O)NN3CCCCCC3)nn2-c2ccc(Cl)cc2Cl)s1 | 332 |  |  |  |  |
|  | 25.5 | 12.7 | 986 |  |  | CCOCC#Cc1ccc(-c2c(C)c(C(=O)NN3CCCCC3)nn2-c2ccc(Cl)cc2Cl)s1 | 78 |  |  |  |  |
|  | 99.3 | 10.5 | 902 | Active |  | Cc1c(C(=O)NN2CC3CCCC3C2)nn(-c2ccc(Cl)cc2Cl)c1-c1ccc(C#CC2CCCC2)s1 (stereo not given) | 86 |  |  |  |  |
|  | 147 | 50.2 | 1290 |  |  | Cc1c(C(=O)NN2CCCCC2)nn(-c2ccc(Cl)cc2Cl)c1-c1ccc(Cl)s1 | 26 |  |  |  |  |
| Active | 35.5 | 28.3 | 921 |  |  | CCC#Cc1ccc(-c2c(C)c(C(=O)NN3CC4CCCC4C3)nn2-c2ccc(Cl)cc2Cl)s1 (stereo not given) | 33 |  |  |  |  |

| SMILES | Activity (Cannabinoid receptor 1 [1]) | EC50 (Cannabinoid receptor 1 [2]) [nM] | IC50 (Cannabinoid receptor 1 [3]) [nM] | IC50 (Cannabinoid receptor 2) [nM] | Activity (Cannabinoid receptor 1 [4]) | IC50 (Cannabinoid receptor 1 [5]) [nM] | Ratio IC50 (HEK293) | Activity (Mus musculus [6]) | Activity (Rattus norvegicus) | Activity (Mus musculus [7]) | Activity (Mus musculus [8]) |
| --- | --- | --- | --- | --- | --- | --- | --- | --- | --- | --- | --- |
| Cc1c(C(=O)NN2CCCCC2)nn(-c2ccc(Cl)cc2Cl)c1-c1ccc(C#CCOc2ccccc2)s1 | Active | 18.7 | 43 | 7030 |  |  | 164 |  |  |  |  |
| CCCCC#Cc1ccc(-c2c(C)c(C(=O)NCCCC)nn2-c2ccc(Cl)cc2Cl)s1 |  | 29.8 | 3 | 638 | Active |  | 213 |  |  |  |  |
| CCCCC#Cc1ccc(-c2c(C)c(C(=O)NCCCCCC)nn2-c2ccc(Cl)cc2Cl)s1 |  | 74 | 2.6 | 261 | Active |  | 100 |  |  |  |  |
| CCCC#Cc1ccc(-c2c(CC)c(C(=O)NN3CCCCCC3)nn2-c2ccc(Cl)cc2Cl)s1 |  | 16.5 | 8.9 | 310 |  | 1.2 | 34 |  |  |  |  |
| CCCCC#Cc1ccc(-c2c(C)c(C(=O)NN3CCCCC3)nn2-c2ccc(Cl)cc2Cl)s1 |  | 7.9 | 1.4 | 311 | Active |  | 222 |  |  |  |  |
| CCC/C=C/c1ccc(-c2c(C)c(C(=O)NN3CCCCC3)nn2-c2ccc(Cl)cc2Cl)s1 |  | 146 | 21.6 | 3840 |  |  | 178 |  |  |  |  |
| CCCCC#Cc1ccc(-c2c(C)c(C(=O)NC3CCCCC3)nn2-c2ccc(Cl)cc2Cl)s1 |  | 43.9 | 2.1 | 278 | Active |  | 133 |  |  |  |  |
